What follows are compounds tested against RNA-directed RNA polymerase (UniProt O39930) (assay: Inhibitory concentration against NS5B HCV polymerase using [alpha-32P]UTP as radioligand (30 degree C for 2 h, at pH 7.5 with Tris-HCl buffer)).
Procedure, shortened: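 Recombinant HCV RdRp (1 nM) in 20 mM Tris-HCl pH 7.5, 5 mM MgCl2, 1 mM DTT, 1 mM EDTA, RNase inhibitor, 50 µg/mL actinomycin D, 10 µg/mL RNA template, 0.5 mM ATP/CTP/GTP, [α-32P]UTP, limiting nucleotide 10 µM. 30 °C, 2 h; proteinase K stop, extraction, urea-PAGE, phosphorimaging. IC50s rescaled by a reference inhibitor's measured/literature IC50 ratio.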

Sequence of RNA-directed RNA polymerase (O39930 whole entry): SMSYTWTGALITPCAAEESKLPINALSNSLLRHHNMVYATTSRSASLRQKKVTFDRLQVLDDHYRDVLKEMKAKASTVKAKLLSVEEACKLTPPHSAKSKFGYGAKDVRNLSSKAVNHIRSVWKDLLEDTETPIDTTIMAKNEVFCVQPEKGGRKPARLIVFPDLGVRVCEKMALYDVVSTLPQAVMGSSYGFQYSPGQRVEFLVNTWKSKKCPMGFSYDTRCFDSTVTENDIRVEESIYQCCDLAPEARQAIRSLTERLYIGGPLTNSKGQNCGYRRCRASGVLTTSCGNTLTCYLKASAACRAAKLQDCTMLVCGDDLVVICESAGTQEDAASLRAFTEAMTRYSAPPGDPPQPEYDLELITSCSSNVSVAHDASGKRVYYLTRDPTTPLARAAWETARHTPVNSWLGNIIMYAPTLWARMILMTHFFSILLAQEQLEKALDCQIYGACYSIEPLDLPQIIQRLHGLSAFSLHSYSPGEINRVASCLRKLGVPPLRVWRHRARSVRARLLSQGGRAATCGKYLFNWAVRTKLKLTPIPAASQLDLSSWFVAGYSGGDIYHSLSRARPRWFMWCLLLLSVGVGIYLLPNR

Row | SMILES | IC50 [µM]
1 | O=C(O)C(=O)CC(=O)c1ccco1 | 50
2 | Cc1ccc(Cn2cccc2C=CC(=O)CC(=O)C(=O)O)cc1 | 28
3 | COc1ccc(Cn2cccc2C=CC(=O)CC(=O)C(=O)O)cc1 | 16
4 | O=C(O)C(=O)CC(=O)c1cccc(-c2ccccc2)c1 | 28
5 | O=C(O)C(=O)CC(=O)c1cccc(Oc2ccccc2)c1 | 19
6 | O=C(O)C(=O)CC(=O)c1cccn1Cc1ccc2ccccc2c1 [(Z)-2-Hydroxy-4-(1-naphthalen-2-ylmethyl-1H-pyrrol-2-yl)-4-oxo-but-2-enoic acid] | 13
7 | O=C(O)C(=O)CC(=O)c1cccn1Cc1ccc(O)cc1 [(Z)-2-Hydroxy-4-[1-(4-hydroxy-benzyl)-1H-pyrrol-2-yl]-4-oxo-but-2-enoic acid] | 13
8 | O=C(O)C(=O)CC(=O)c1cccc(NC(=O)C(=O)O)c1 [(Z)-2-Hydroxy-4-[3-(oxalyl-amino)-phenyl]-4-oxo-but-2-enoic acid] | 19
9 | O=C(O)C(=O)CC(=O)c1ccc(N2CCCCC2)s1 [(Z)-2-Hydroxy-4-oxo-4-(5-piperidin-1-yl-thiophen-2-yl)-but-2-enoic acid] | 8.2
10 | O=C(O)C(=O)CC(=O)c1cccc(OCc2cccc(Oc3ccccc3)c2)c1 [(Z)-2-Hydroxy-4-oxo-4-[3-(3-phenoxy-benzyloxy)-phenyl]-but-2-enoic acid] | 50

Results, then the compound that gave them:

Row | IC50 [µM] | SMILES
11 | 8.2 | Cc1cc(C)c(C(=O)CC(=O)C(=O)O)s1 [(Z)-4-(3,5-Dimethyl-thiophen-2-yl)-2-hydroxy-4-oxo-but-2-enoic acid]
12 | 13 | N#CCCCCn1cccc1C(=O)CC(=O)C(=O)O [(Z)-4-[1-(4-Cyano-butyl)-1H-pyrrol-2-yl]-2-hydroxy-4-oxo-but-2-enoic acid]
13 | 18 | O=C(O)C(=O)CC(=O)c1cc(I)cn1Cc1ccc(F)cc1 [(Z)-4-[1-(4-Fluoro-benzyl)-4-iodo-1H-pyrrol-2-yl]-2-hydroxy-4-oxo-but-2-enoic acid]
14 | 18 | O=C(O)C(=O)CC(=O)c1ccsc1Cc1ccc(F)cc1 [(Z)-4-[2-(4-Fluoro-benzyl)-thiophen-3-yl]-2-hydroxy-4-oxo-but-2-enoic acid]
15 | 0.1 | N#Cc1cccc(Cl)c1COc1cc(O)cc(C(=O)CC(=O)C(=O)O)c1 [(Z)-4-[3-(2-Chloro-6-cyano-benzyloxy)-5-hydroxy-phenyl]-2-hydroxy-4-oxo-but-2-enoic acid]
16 | 50 | O=C(O)C(=O)CC(=O)c1cccc(OCc2ccc(-c3ccccc3)cc2)c1 [(Z)-4-[3-(Biphenyl-4-ylmethoxy)-phenyl]-2-hydroxy-4-oxo-but-2-enoic acid]
17 | 18 | O=C(C=Cc1c[nH]c2ccc(Cl)cc12)CC(=O)C(=O)O [(Z)-6-((E)-5-Chloro-1H-indol-3-yl)-2-hydroxy-4-oxo-hexa-2,5-dienoic acid]
18 | 18 | O=C(C=Cc1cccn1Cc1cccc(F)c1)CC(=O)C(=O)O [(Z)-6-[1-(3-Fluoro-benzyl)-1H-pyrrol-2-yl]-2-hydroxy-4-oxo-hexa-2,5-dienoic acid]
19 | 18 | Cc1ccccc1Cn1cccc1C=CC(=O)CC(=O)C(=O)O [(Z)-6-[1-((E)-obenzyl)-1H-Pyrrol-2-yl]-2-hydroxy-4-oxo-hexa-2,5-dienoic acid]
20 | 16 | Cn1cc(C(=O)c2ccc(F)cc2)cc1C=CC(=O)CC(=O)C(=O)O [(Z)-6-[4-(4-Fluoro-benzoyl)-1-methyl-1H-pyrrol-2-yl]-2-hydroxy-4-oxo-hexa-2,5-dienoic acid]

— BindingDB's records for doi:10.1021/jm0504454 (Sapienza University of Rome, 2005)
